In ChEMBL document CHEMBL2401735, “Synthesis and cytotoxicity of novel (thiazol-2-yl)hydrazine derivatives as promising anti-Candida agents” (Eur J Med Chem, 2013):
Converted amounts (≈) assume the structure as drawn.

How the values were obtained:
HEp-2 [1] = assay: Cytotoxicity against human Hep2 cells assessed as cell survival at 100 ug/ml after 24 hrs by transmission electron microscopic analysis; format: cell-based; conditions: hep-2, 24 h
Method in brief: (§1)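 Hep2 cells treated and then examined by transmission electron microscopy, with unexposed cells as controls. Samples stained with 0.1% tannic acid for 30 min and uranyl acetate (5 mg/mL) for 1 h at 25 °C, dehydrated in graded acetone, embedded in Epon-812. Ultrathin sections counterstained with uranyl acetate and lead citrate before viewing.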

HEp-2 [2] = assay: Cytotoxicity against human Hep2 cells assessed as induction of vacuolization in proximity of mitochondria at 5 ug/ml after 24 hrs by transmission electron microscopic analysis; format: cell-based; conditions: hep-2, 24 h; method in brief: as §1
HEp-2 [3] = assay: Cytotoxicity against human Hep2 cells assessed as appearance of finely granular cytoplasm at 5 ug/ml after 24 hrs by transmission electron microscopic analysis; format: cell-based; conditions: hep-2, 24 h; method in brief: as §1
[4] = Cytotoxicity against human Hep2 cells assessed as reduction of cell viability after 24 hrs by trypan blue exclusion assay; format: cell-based; conditions: HEp-2 cells
Method in brief: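 Hep2 cells in DMEM with 10% FBS, penicillin-streptomycin, 5% CO₂, 37 °C. Cells at 1 × 10⁵/mL exposed 24 h to seven concentrations (0.005-100 µg/mL), DMSO ≤0.5% final; controls were medium alone, DMSO, and 1 mM sodium nitroprusside. Cells scraped, allowed 30 min recovery, mixed 1:1 with 0.4% trypan blue, counted by hemocytometer by two operators.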

[5] = Cytotoxicity against human Hep2 cells assessed as cell survival fraction at 0.005 ug/ml after 24 hrs by trypan blue exclusion assay (reference value: 97 to 98%); format: cell-based; conditions: HEp-2 cells, read-out: Survival
[6] = Cytotoxicity against human Hep2 cells assessed as cell survival fraction at 0.05 ug/ml after 24 hrs by trypan blue exclusion assay (reference value: 97 to 98%); format: cell-based; conditions: HEp-2 cells, read-out: Survival
[7] = Cytotoxicity against human Hep2 cells assessed as cell survival fraction at 0.5 ug/ml after 24 hrs by trypan blue exclusion assay (reference value: 97 to 98%); format: cell-based; conditions: HEp-2 cells, read-out: Survival
[8] = Cytotoxicity against human Hep2 cells assessed as cell survival fraction at 5 ug/ml after 24 hrs by trypan blue exclusion assay (reference value: 97 to 98%); format: cell-based; conditions: HEp-2 cells, read-out: Survival
[9] = Cytotoxicity against human Hep2 cells assessed as cell survival fraction at 50 ug/ml after 24 hrs by trypan blue exclusion assay (reference value: 97 to 98%); format: cell-based; conditions: HEp-2 cells, read-out: Survival
[10] = Cytotoxicity against human Hep2 cells assessed as cell survival fraction at 100 ug/ml after 24 hrs by trypan blue exclusion assay (reference value: 97 to 98%); format: cell-based; conditions: HEp-2 cells, read-out: Survival
[Candida] sake = Anticandida activity against Candida sake clinical isolate assessed as growth inhibition after 24 hrs by broth microdilution method; format: functional; conditions: Fermentozyma sake
Method in brief: (§2)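 Clinical Candida isolates subcultured for purity and optimal growth before testing; compounds dissolved in DMSO. Broth microdilution per NCCLS in Sabouraud dextrose broth, serial dilutions, inoculum about 10³/mL, with growth control and medium-only control; 24 h incubation at 37 °C. MIC is the lowest concentration giving complete visible inhibition.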

Candida tropicalis = assay: Anticandida activity against Candida tropicalis clinical isolate assessed as growth inhibition after 24 hrs by broth microdilution method; format: functional; method in brief: as §2
Nakaseomyces glabratus = assay: Anticandida activity against Candida glabrata clinical isolate assessed as growth inhibition after 24 hrs by broth microdilution method; format: functional; method in brief: as §2
HEp-2 [11] = assay: Cytotoxicity against human Hep2 cells assessed as dilatation of endoplasmic reticulum at 100 ug/ml after 24 hrs by transmission electron microscopic analysis; format: cell-based; conditions: hep-2, 24 h; method in brief: as §1
HEp-2 [12] = assay: Cytotoxicity against human Hep2 cells assessed as mitochondrial swelling at 5 ug/ml after 24 hrs by transmission electron microscopic analysis; format: cell-based; conditions: hep-2, 24 h; method in brief: as §1
HEp-2 [13] = assay: Cytotoxicity against human Hep2 cells assessed as loss of cristae at 5 ug/ml after 24 hrs by transmission electron microscopic analysis; format: cell-based; conditions: hep-2, 24 h; method in brief: as §1
[14] = Cytotoxicity against human Hep2 cells assessed as cell survival fraction at 10 ug/ml after 24 hrs by trypan blue exclusion assay (reference value: 97 to 98%); format: cell-based; conditions: HEp-2 cells, read-out: Survival
Candida parapsilosis = assay: Anticandida activity against Candida parapsilosis clinical isolate assessed as growth inhibition after 24 hrs by broth microdilution method; format: functional; conditions: Lodderomyces parapsilosis; method in brief: as §2
Pichia kudriavzevii = assay: Anticandida activity against Candida krusei clinical isolate assessed as growth inhibition after 24 hrs by broth microdilution method; format: functional; method in brief: as §2
Candida albicans = assay: Anticandida activity against Candida albicans clinical isolate assessed as growth inhibition after 24 hrs by broth microdilution method; format: functional; method in brief: as §2
Klebsiella oxytoca = assay: Antibacterial activity against Klebsiella oxytoca assessed as growth inhibition after 18 to 22 hrs by broth microdilution method; format: functional
Method in brief: (§3)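 Bacterial isolates subcultured for purity, identified conventionally. Broth microdilution per NCCLS in Mueller-Hinton II broth; plates with growth control (no compound) and medium-only control, incubated 18-22 h at 35 °C. MIC taken as lowest concentration giving complete growth inhibition by unaided eye.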

Proteus mirabilis = assay: Antibacterial activity against Proteus mirabilis assessed as growth inhibition after 18 to 22 hrs by broth microdilution method; format: functional; method in brief: as §3
Enterobacter sp. = assay: Antibacterial activity against Enterobacter spp. assessed as growth inhibition after 18 to 22 hrs by broth microdilution method; format: functional; method in brief: as §3
Escherichia coli = assay: Antibacterial activity against Escherichia coli assessed as growth inhibition after 18 to 22 hrs by broth microdilution method; format: functional; method in brief: as §3
Enterococcus faecalis = assay: Antibacterial activity against […] assessed as growth inhibition after 18 to 22 hrs by broth microdilution method; format: functional; method in brief: as §3
Staphylococcus warneri = assay: Antibacterial activity against Staphylococcus warneri assessed as growth inhibition after 18 to 22 hrs by broth microdilution method; format: functional; method in brief: as §3
Staphylococcus aureus = assay: Antibacterial activity against Staphylococcus aureus assessed as growth inhibition after 18 to 22 hrs by broth microdilution method; format: functional; method in brief: as §3
[15] = tested on: Streptococcus alpha-hemolyticus; assay: Antibacterial activity against Streptococcus alpha-hemolyticus assessed as growth inhibition after 18 to 22 hrs by broth microdilution method
HEp-2 [16] = assay: Cytotoxicity against human Hep2 cells assessed as appearance of autophagic vacuoles near to mitochondrial proximity in cytoplasm at 5 to 100 ug/ml after 24 hrs by transmission electron microscopic analysis; format: cell-based; conditions: hep-2, 24 h; method in brief: as §1

SMILES	CC50 at 24 h [4] [µg/mL]	viability at 24 h, 0.005 ug/ml [5] [%]	viability at 24 h, 0.05 ug/ml [6] [%]	viability at 24 h, 0.5 ug/ml [7] [%]	viability at 24 h, 5 ug/ml [8] [%]	viability at 24 h, 50 ug/ml [9] [%]	viability at 24 h, 100 ug/ml [10] [%]	MIC ([Candida] sake) [µg/mL]	MIC (Candida tropicalis) [µg/mL]	MIC (Nakaseomyces glabratus) [µg/mL]	viability at 24 h, 10 ug/ml [14] [%]	MIC (Candida parapsilosis) [µg/mL]	MIC (Pichia kudriavzevii) [µg/mL]	MIC (Candida albicans) [µg/mL]	MIC (Klebsiella oxytoca) [µg/mL]	MIC (Proteus mirabilis) [µg/mL]	MIC (Enterobacter sp.) [µg/mL]	MIC (Escherichia coli) [µg/mL]	MIC (Enterococcus faecalis) [µg/mL]	MIC (Staphylococcus warneri) [µg/mL]	further results
Clc1ccccc1C(c1ccccc1)(c1ccccc1)n1ccnc1 [CLOTRIMAZOLE]	38 (≈ 110 µM)	94.4	93	93.4	92.5	0	0	4 (≈ 11.6 µM)	2 (≈ 5.8 µM)	2 (≈ 5.8 µM)											Activity (HEp-2 [1]): Toxic; Activity (HEp-2 [2]): Toxic; Activity (HEp-2 [3]): Toxic
CC/C(C)=N/Nc1nc(-c2ccc(OC)cc2)cs1	25 (≈ 90.8 µM)	78	71	64	69	0	0	2 (≈ 7.26 µM)	2 (≈ 7.26 µM)	2 (≈ 7.26 µM)	64	2 (≈ 7.26 µM)	2 (≈ 7.26 µM)	0.25 (≈ 0.908 µM)	> 256	> 256	> 256	> 256	> 256	> 256	Activity (HEp-2 [11]): Toxic; Activity (HEp-2 [12]): Toxic; Activity (HEp-2 [13]): Toxic; MIC (Staphylococcus aureus): > 256 µg/mL; MIC [15]: > 256 µg/mL
CCC/C(C)=N/Nc1nc(-c2ccc(C)cc2)cs1	≥ 100	97	94	91	93	72.8	62	2 (≈ 7.32 µM)	2 (≈ 7.32 µM)	0.5 (≈ 1.83 µM)	83.2	2 (≈ 7.32 µM)	2 (≈ 7.32 µM)	0.5 (≈ 1.83 µM)	> 256	> 256	> 256	> 256	> 256	> 256	Activity (HEp-2 [16]): Toxic; MIC (Staphylococcus aureus): > 256 µg/mL; MIC [15]: > 256 µg/mL
